# In the library only some 4.5% were active in any assay of this set; here they are far more common.
# M18AAP inhibitor: blocks P. falciparum M18 aspartyl aminopeptidase; recombinant PfM18AAP, H-Glu-NHMec fluorogenic cleavage; inhibition, % at 7.35 µM; 290,000 tested, 1.2% active; AID 1822;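 active means inhibition above the campaign mean inhibition over all tested compounds plus 3 SD, cut at about 28% in these data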
# p97 inhibitor: inhibitors of human p97 ATPase. P55072. recombinant p97 ATPase, Kinase-Glo ATP luminescence, 3 h. inhibition, % at 8 µM. 220,000 tested, 0.42% active; in the data active means inhibition above about 15%
# Target sequence (P55072 whole entry, looked up): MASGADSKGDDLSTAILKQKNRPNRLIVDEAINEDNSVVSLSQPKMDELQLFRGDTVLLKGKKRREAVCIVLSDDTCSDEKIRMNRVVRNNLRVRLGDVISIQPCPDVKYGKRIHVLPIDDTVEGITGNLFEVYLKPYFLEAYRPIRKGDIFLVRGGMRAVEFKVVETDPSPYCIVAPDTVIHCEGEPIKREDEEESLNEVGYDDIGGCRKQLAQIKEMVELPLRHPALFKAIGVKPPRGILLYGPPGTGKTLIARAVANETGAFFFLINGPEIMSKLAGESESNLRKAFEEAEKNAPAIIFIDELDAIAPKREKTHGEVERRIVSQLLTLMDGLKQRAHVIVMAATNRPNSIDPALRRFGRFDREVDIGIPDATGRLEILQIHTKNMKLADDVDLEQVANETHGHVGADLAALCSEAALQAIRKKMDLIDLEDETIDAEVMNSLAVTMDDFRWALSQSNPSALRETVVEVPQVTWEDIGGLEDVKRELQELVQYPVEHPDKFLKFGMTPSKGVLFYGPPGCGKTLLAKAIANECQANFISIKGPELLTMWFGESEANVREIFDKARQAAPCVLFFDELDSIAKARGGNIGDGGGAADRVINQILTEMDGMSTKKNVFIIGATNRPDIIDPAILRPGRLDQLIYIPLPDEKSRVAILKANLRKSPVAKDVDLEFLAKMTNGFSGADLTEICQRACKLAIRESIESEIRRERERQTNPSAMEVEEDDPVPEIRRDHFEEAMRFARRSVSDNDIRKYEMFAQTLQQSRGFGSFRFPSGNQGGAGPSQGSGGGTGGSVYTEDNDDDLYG
# XBP1 UPR activ: activators of adaptive arm of unfolded protein response (XBP1); activation, % at 20 µM; AID 463104; 330,000 tested, 0.33% active; CHO-XBP1 luciferase reporter, IRE1-XBP1 UPR activation, luminescence; percent of tunicamycin response, DMSO as zero;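 active means versus positive control, 20 µM dose yields 30% or more activation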
#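 Signal: luciferase luminescence; Assay system: CHO-XBP1 luciferase reporter cells; Amount: one thousand reporter cells per well; Dosing: 20 µM single concentration, DMSO 1%; Benchmarks: high control tunicamycin 10 µg/mL final, low control DMSO vehicle only; Schedule: 6 h compound exposure at 37 °C, 5% CO2; Evaluation: percent activation relative to tunicamycin reference.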
# CHOP inhibitor: blocks CHOP induction under ER stress | AID 2732 | CHO-K1 CHOP-promoter luciferase, tunicamycin-induced, 15-18 h | 220,000 tested, 3.8% active | inhibition, % at 10 µM;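 active means compounds that reduced the stress-induced luciferase reporter signal by more than about 70% of percent inhibition, limit read from the data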
# NS3 helicase inh: blocks Hepatitis C virus NS3 helicase unwinding | NS3 helicase DNA unwinding, Cy5 molecular beacon fluorescence | inhibition, % at 10.9 µM | 290,000 tested, 0.56% active | AID 1800;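 active means inhibition above the mean of all tested compounds plus 3 SD, set per campaign, cut at about 35% in these data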
#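 Control set: DMSO versus 110 µM thioflavine S; Material: NS3 helicase fragment of HCV; Measured by: Cy5 fluorescence at 0 and 60 min, beacon hairpin quenching; Read-out basis: percent inhibition from t60/t0 fluorescence ratio; Times: reaction time 60 min, 25 °C; Repeats: single replicate; Compound dosing: single dose, 10.9 µM nominal final, DMSO 0.8% final.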
# CHOP UPR activ: activators of apoptotic arm of unfolded protein response (CHOP); CHO-CHOP luciferase reporter, UPR activation, luminescence; percent of tunicamycin response over DMSO baseline; activation, % at 10 µM; 330,000 tested, 0.34% active; AID 449763;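 active means at 10 µM dose, activation of 40% or more, normalized to positive control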
#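 Assay system: CHO-CHOP cells, stable luciferase reporter of PERK-eIF2a-CHOP signalling / Buffer or medium: F12 plus 10% serum / Compound dosing: one dose, 10 µM in 0.5% DMSO / Times: 6 h compound treatment, 37 °C / Technique: luciferase luminescence / Read-out: % reporter activation, DMSO baseline versus tunicamycin full activation / Benchmarks: tunicamycin and DMSO controls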
# Hits are given with their value; – = inactive; · = not tested or not shown.
SMILES,M18AAP inhibitor,p97 inhibitor,XBP1 UPR activ,CHOP inhibitor,NS3 helicase inh,CHOP UPR activ
CCNC(=S)N/N=C/c1ccc(OCCOc2ccccc2C)cc1,–,–,–,84.9,–,–
COc1cccc(N2CCN(c3ncnc4c3cnn4-c3ccc(C)cc3C)CC2)c1,–,–,–,98,–,–
O=C(Nc1cccc(-c2nc3ncccc3o2)c1)c1sc2cc(Cl)ccc2c1Cl,–,–,–,–,–,–
CCN=C1S/C(=C\c2cn(C(C)=O)nc2-c2ccccc2)C(=O)N1CC,–,–,–,71.3,–,–
COc1ccc(C)cc1NC(=O)Nc1ccccc1,–,–,–,–,–,–
CCCCCCCCCn1ccc(=N)cc1,–,–,–,75.8,–,–
CCOC(=O)c1c(NC(=O)COc2cccc3c2CCN(CC)C3=O)sc2c1CCC2,–,–,–,78,–,–
CC(C)(C)c1ccc(CNc2ccc([N+](=O)[O-])cn2)cc1,–,–,·,87,–,·
COCCNC(=O)/C(C#N)=C/c1c(N2CCN(C)CC2)nc2ccccn2c1=O,–,·,–,·,–,–
CCOc1ccc(CCNC(=O)CCNC(=O)c2ccco2)cc1OCC,–,·,–,·,–,–
COc1cccc(NC(=O)Nc2cccc(C(=O)O)c2)c1,–,–,–,75.7,–,–
Cc1ccc(N(C)S(=O)(=O)c2cccc(C(=O)NNC(=O)c3ccncc3)c2)cc1,·,·,–,·,·,–
CC(C)c1c(C#N)c(N)nc(SCC(=O)c2cc3ccccc3oc2=O)c1C#N,–,–,–,–,–,–
CCOc1ccc(NC(=S)NNc2ccnc3cc(Cl)ccc23)cc1,–,–,–,–,–,–
CCCC(NC(=O)C(C)N1CCN(S(=O)(=O)c2ccccc2)CC1)c1ccccc1 (stereo unspecified),·,·,–,·,·,–
COc1ccc(O)c(C(=O)CC(=O)c2ccccc2)c1,–,–,–,92.7,–,–
CCOc1ccc(NS(=O)(=O)c2cccc(C(=O)N(C)Cc3ccco3)c2)cc1,·,·,–,·,·,–
CCOC(=O)c1c(C)nc2cc(C)ccn12,–,–,–,–,–,–
Cc1cccc(C)c1NC(=O)CN(C)CC(=O)N1CC(=O)Nc2ccccc21,·,·,–,·,·,–
CCOc1ccc(/C=N/Nc2nc(C)cs2)c(O)c1,28,·,–,·,–,–
CCc1c(C#N)c(SCCC(=O)Nc2ccc(F)cc2)nc2c1C(=O)CC(C)(C)C2,–,–,–,88,–,–
Cc1ccc(Nc2c(-c3ccccn3)nc3cc(C)ccn23)cc1,–,–,–,76,–,–
COc1ccc(CN(C(=O)Cc2cccs2)C(C(=O)NC2CCCC2)c2ccncc2)cc1 (stereo unspecified),–,–,–,–,–,–
COC(=O)c1cc(OC)c(OC)cc1NC(=O)c1cccc(OC)c1OC,–,–,–,–,–,–
Cc1ccn2c(C(=O)CSc3ccccc3Cl)c(C)nc2c1,–,–,–,73,–,–
SMILES,M18AAP inhibitor,p97 inhibitor,XBP1 UPR activ,CHOP inhibitor,NS3 helicase inh,CHOP UPR activ
COc1ccc(NC(=S)Nc2cc(-c3ccccc3)[nH]n2)cc1Cl,–,–,–,77.9,–,–
CCOC(=O)c1cnc(-n2nc(C)cc2C)nc1NC,–,–,–,–,–,–
CC(C)[C@H](NC(=O)c1ccc(C(C)(C)C)cc1)C(=O)N1CCN(Cc2ccc3c(c2)OCO3)CC1,·,·,–,·,·,–
Cc1ccc(C2CC(C(F)F)n3ncc(C(=O)Nc4cnn(Cc5ccccc5C)c4)c3N2)cc1 (stereo unspecified),–,–,–,72.6,–,–
O=C1Nc2cc(Cl)ccc2C1(N1CCNCC1)C(F)(F)F (stereo unspecified),–,–,–,80.1,–,–
COc1ccc(-c2cnnc(N/N=C/c3ccc(O)cc3)n2)cc1,–,–,–,81,–,–
CC(=O)Nc1nc(-c2ccccc2)nc(-c2ccccc2OC(C)=O)n1,–,–,–,90,–,–
O=C(Nc1ccccc1F)c1cc(-c2ccco2)nc2ccccc12,·,·,–,·,·,–
C=CCC[C@@H](Cc1ccc(F)cc1)C(=O)OC[C@@H]1CCCN1C(=O)[C@@H](CC=C)CC(=O)N[C@@H](CO)Cc1ccccc1,·,·,–,·,·,–
Cc1cccc(C(=O)N/C(=C\c2ccco2)C(=O)N2CCCC2)c1,29,·,–,·,–,–
Cc1occc1-c1nnc(SC(C)C(=O)Nc2ccccc2F)o1 (stereo unspecified),·,·,–,·,·,–
COc1ccc(-c2nn(-c3ccccc3)cc2/C=C2/SC(=S)N(CCC(=O)O)C2=O)cc1,–,·,–,·,–,–
Cc1nn(C)c(C)c1NS(=O)(=O)c1cccc(Br)c1,·,·,–,·,·,–
Cc1ccc(C)c(NC(=O)c2ccccc2O)c1,–,–,–,76.6,–,–
O=C(COC(=O)c1ccc(OC(F)(F)F)cc1)NCCN1C(=O)CSC1=O,·,·,–,·,·,–
Cc1cc(C)nc(Nc2ncc(O)n2-c2ccc(C)c(Cl)c2)n1,–,–,–,80,–,–
Cn1c(CC(=O)NCCO)c(Sc2ccccc2)c2ccccc21,–,–,–,–,–,–
O=S(=O)(O)c1cc2oc(-c3ccccc3)nc2c2ccccc12,·,·,–,·,·,–
COc1cc(/C=C2\SC(=S)N(CCC(=O)N3CCCCC3)C2=O)cc(OC)c1OC,–,·,–,·,–,–
Cc1cc(C)c(C(=O)COC(=O)C2CCN(c3ccc(C(F)(F)F)cn3)CC2)c(C)c1,·,·,–,·,·,–
CCc1ccc(N(C(=O)C(F)(F)F)C(C(=O)NC2CCCCC2)c2ccncc2)cc1 (stereo unspecified),–,–,–,–,–,–
CC(=O)c1cccc(NS(=O)(=O)c2ccc(N/C=C/C(=O)c3ccc(F)cc3)cc2)c1,–,–,–,83,–,–
CCOC(=O)CSc1c(-c2cccs2)[nH]c2ccccc12,–,–,–,–,–,–
Cc1cc(N=Cc2c(O)n(-c3ccc4c(c3)OCO4)c(=O)c3ccccc23)ccn1,–,–,–,93.8,–,–
COCCN=C1NN=C(c2cc(C)n(CC3CCCO3)c2C)CS1 (stereo unspecified),–,–,–,–,–,–
SMILES,M18AAP inhibitor,p97 inhibitor,XBP1 UPR activ,CHOP inhibitor,NS3 helicase inh,CHOP UPR activ
CCCc1[nH]nc2c1C(c1ccccc1OC)C(C#N)=C(N)O2 (stereo unspecified),–,–,–,–,–,–
Cc1cc(C(=O)OCC(=O)Nc2nc(-c3ccccc3)cs2)c(C)o1,–,–,–,94,–,–
CCCCCOC(=O)c1c(N)n(CCOC)c2nc3ccccc3nc12,–,–,–,–,–,–
CCOc1ccc(-c2n[nH]c(C)c2-c2ccccc2OC)c(O)c1,–,–,–,87,–,–
CC(C)Nc1nc(Oc2cccc(Cl)c2Cl)cc(C(F)(F)F)n1,–,–,–,75,–,–
CC(=O)c1ccc(S(=O)(=O)Nc2ccc(C(=O)N(C)CC(=O)Nc3cccc(C)c3C)cc2)cc1,·,·,–,·,·,–
Cc1cc(C)c(NC(=O)Cn2nnc(C(=O)NCc3ccc4c(c3)OCO4)c2N)c(C)c1,–,·,–,·,–,–
Cc1ccc(C(O)(c2ccccc2)c2ccccc2C(C)N(C)C)c(C)c1 (stereo unspecified),–,–,–,96,–,–

# Screening data as filed in PubChem BioAssay.
